pIC50: −log10 of the molar value.
Key:
Glutamate NMDA receptor [1] = test: (§1) Binding affinity against PCP binding site associated with N-methyl-D-aspartate glutamate receptor from rat synaptic plasma membrane(SPM) determined using [3H]TCP as radioligand.
Method in brief: (§2)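 Crude rat brain synaptic plasma membranes (cerebellum removed, extensively washed) were used in 5 mM Tris-HCl pH 7.4. [3H]TCP at 5 nM final was incubated with ~0.2 mg membranes for 60 min at 23 °C. Nonspecific binding was defined with cold phencyclidine. Samples were filtered on GF/B pre-soaked in 0.5% PEI, washed with 5 mM Tris pH 7.7 and counted.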

[2] = target: Glutamate [NMDA] receptor; test: Inhibition of [3H]1 binding to dextromethorpin binding site of guinea pig microsomal pellet P3 N-methyl-D-aspartate glutamate receptor; design: species or system Cavia porcellus
Method in brief: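 Guinea pig brain microsomal P3 fraction (100000g, 60 min pellet) was used in Tris-HCl pH 7.4. [3H]dextromethorphan at 5 nM final was incubated with ~0.5 mg tissue for 20 min at 23 °C, with displacer at 10^-9–10^-5 M. Nonspecific binding was defined with 100 µM unlabelled ligand. Samples were filtered on GF/B in cold Tris/choline chloride/Triton buffer and counted.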

[3] = target: T1, Glutamate NMDA receptor (Rattus norvegicus) (UniProt P35439+Q00959+Q00960+Q00961+Q62645+Q8VHN2+Q9R1M7); test: Binding affinity against PCP binding site associated with N-methyl-D-aspartate glutamate receptor from rat synaptic plasma membrane(SPM) determined using [3H]TCP as radioligand; details: concentration not given here; method in brief: as §2
[4] = target: Glutamate [NMDA] receptor; test: Binding affinity against dextromethorpin binding site associated with N-methyl-D-aspartate glutamate receptor from guinea pig mitochondrial pellet P2 determined using [3H]1 as radioligand.; format: protein-complex assay, Cavia porcellus
Method in brief: (§3)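 Guinea pig brain crude mitochondrial P2 fraction (11500g pellet, De Robertis-based) was used in Tris-HCl pH 7.4. [3H]dextromethorphan at 5 nM final was incubated with ~0.3 mg tissue for 20 min at 23 °C, with displacer at 10^-9–10^-5 M. Nonspecific binding was defined with 100 µM unlabelled ligand. Samples were filtered on GF/B and counted by scintillation.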

Rattus norvegicus [5] = test: Anticonvulsant activity in rat supramaximal electroshock (MES) test expressed as % rats protected at a dose of 10 and 25 mg/kg.; format: functional
Method in brief: (§4)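 Rats were given the compound sc in freshly diluted normal saline (DMSO or HCl-assisted dissolution for some compounds) at 1-2 mL/kg. Vehicle-injected controls were run. Rats were tested at 30 min after injection. The read-out is the % of rats protected from convulsion in the MES test at the stated doses, with n = 10 rats.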

Rattus norvegicus [6] = test: Anticonvulsant activity in rat supramaximal electroshock (MES) test within a dose range of 15-60 mg/kg.; format: functional
Method in brief: (§5)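 The compound was given sc in freshly diluted normal saline at 1-2 mL/kg across the stated dose range, with vehicle-injected controls. MES protection was scored 30 min post-dose, with n = 10 rats. ED50 was derived from the dose-response and reported with 95% confidence limits, in mg/kg and µmol/kg.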

Rattus norvegicus [7] = test: Anticonvulsant activity in rat supramaximal electroshock (MES) test within a dose range of 15-60 mg/kg administered subcutaneously; format: functional; details: sc; method in brief: as §5
Glutamate NMDA receptor [8] = test: Binding affinity against glycine binding site of N-methyl-D-aspartate glutamate receptor from rat synaptic plasma membrane(SPM) using [3H]glycine; NA = No effect
Glutamate NMDA receptor [9] = test: Binding affinity against dextromethorpin binding site of N-methyl-D-aspartate glutamate receptor from rat brain using [3H]1
Method in brief: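 Rat brain membranes were the 100000g pellet of the 1000g supernatant, in 50 mM Tris-HCl pH 7.4. [3H]dextromethorphan (5 nM final) was incubated with ~0.3 mg membranes for 20 min at 23 °C, with displacer at 10^-9–10^-5 M. Nonspecific binding was defined with 100 µM unlabelled ligand. Samples were filtered on GF/B in cold Tris/choline chloride/Triton wash and counted by scintillation.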

[10] = target: Glutamate [NMDA] receptor; test: Binding affinity against dextromethorpin binding site associated with N-methyl-D-aspartate glutamate receptor from guinea pig mitochondriall pellet P2 determined using [3H]1 as radioligand.; format: protein-complex assay, Cavia porcellus; method in brief: as §3
Glutamate NMDA receptor [11] = test: Binding affinity against glycine binding site associated with N-methyl-D-aspartate glutamate receptor from rat synaptic plasma membrane(SPM) determined using [3H]glycine as radioligand.;NA = No effect
Rattus norvegicus [12] = test: Anticonvulsant activity in rat supramaximal electroshock (MES) test expressed as % rats protected at a dose of 2.5-10 mg/kg.; format: functional; method in brief: as §4
Rattus norvegicus [13] = test: Anticonvulsant activity in rat supramaximal electroshock (MES) test expressed as % rats protected at a dose of 25-50 mg/kg.; format: functional; method in brief: as §4
[14] = target: T1, Glutamate NMDA receptor (Rattus norvegicus); test: as §1; details: concentration not given here
Method in brief: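 Rat brain (minus cerebellum) crude synaptic plasma membranes, washed repeatedly in 5 mM Tris-HCl pH 7.4; about 0.2 mg incubated with 5 nM [3H]TCP for 60 min at 23 °C, 0.5 mL final volume. Displacers tested at 10^-9–10^-5 M; cold PCP defines nonspecific binding. Bound ligand collected by filtration on PEI-soaked GF/B filters and counted by scintillation.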

[15] = target: T1, Glutamate NMDA receptor (Rattus norvegicus); test: as §1; method in brief: as §2
Rattus norvegicus [16] = test: Anticonvulsant activity in rat supramaximal electroshock (MES) test expressed as % rats protected at a dose of 40 mg/kg.; format: functional; method in brief: as §4
Rattus norvegicus [17] = test: Anticonvulsant activity in rat supramaximal electroshock (MES) test expressed as % rats protected at a dose of 5-40 mg/kg.; format: functional; method in brief: as §4
[18] = target: T1, Glutamate NMDA receptor (Rattus norvegicus); details: 10e-5 M
[19] = target: T2, Glutamate [NMDA] receptor (Homo sapiens) (UniProt Q05586+Q12879+Q13224+O15399+O60391+Q14957+Q8TCU5); details: Cavia porcellus; Plasma; 10e-5 M
[20] = target: T2, Glutamate [NMDA] receptor (Homo sapiens); details: Cavia porcellus; 10e-5 M

c1ccc(C2(N3CCCCC3)CCCCC2)cc1 [PHENCYCLIDINE]
pIC50 (Glutamate NMDA receptor [1]): 6.74

CCOc1ccc2c(c1)C13CCCCC1C(C2)N(C)CC3 (stereo not drawn)
pIC50 [2]: 6.89
inhibition [3]: 75%
pIC50 [4]: 7.05
Protection (Rattus norvegicus [5]): 90%
ED50 (Rattus norvegicus [6]): 17.4 µmol/kg
ED50 (Rattus norvegicus [7]): 5.6 mg/kg
IC50 (Glutamate NMDA receptor [8]): Not Active
pIC50 (Glutamate NMDA receptor [9]): 6.38

CN1CC[C@]23CCCC[C@H]2[C@H]1Cc1ccc(O)cc13 [LEVORPHANOL]
pIC50 [10]: 5.60
pIC50 [2]: 5.57
IC50 (Glutamate NMDA receptor [11]): Not Active
ED50 (Rattus norvegicus [6]): 12 µmol/kg
ED50 (Rattus norvegicus [7]): 5 mg/kg
Protection (Rattus norvegicus [12]): 90%
pIC50 (Glutamate NMDA receptor [1]): 5.92
pIC50 (Glutamate NMDA receptor [9]): 5.11

CN1CCC23CCCCC2C1Cc1ccc(Cl)cc13 (stereo not drawn)
pIC50 [2]: 6.68
pIC50 [4]: 6.43
Protection (Rattus norvegicus [13]): 10%
pIC50 (Glutamate NMDA receptor [1]): 5.26
IC50 (Glutamate NMDA receptor [8]): Not Active
pIC50 (Glutamate NMDA receptor [9]): 5.96

CN(C)CCCN1c2ccccc2Sc2ccc(Cl)cc21 [CHLORPROMAZINE]
inhibition [14]: 25%
pIC50 [2]: 6.22
pIC50 [4]: 5.96
IC50 (Glutamate NMDA receptor [8]): Not Active
pIC50 (Glutamate NMDA receptor [9]): 5.89

CN(C)c1ccc2c(c1)C13CCCCC1C(C2)N(C)CC3 (stereo not drawn)
inhibition [15]: 45 µM
pIC50 [2]: 5.96
Protection (Rattus norvegicus [16]): 40%
pIC50 [4]: 6.17
IC50 (Glutamate NMDA receptor [8]): Not Active
pIC50 (Glutamate NMDA receptor [9]): 5.36

CCCCOc1ccc2c(c1)C13CCCCC1C(C2)N(C)CC3 (stereo not drawn)
pIC50 [2]: 7.00
inhibition [3]: 58%
pIC50 [4]: 6.80
Protection (Rattus norvegicus [17]): 40%
IC50 (Glutamate NMDA receptor [8]): Not Active
pIC50 (Glutamate NMDA receptor [9]): 5.82

C[C@]12N[C@H](Cc3ccccc31)c1ccccc12
inhibition [18]: 42%
inhibition [19]: 20%
inhibition [20]: 19%
